{"source": "ChEMBL document CHEMBL4043295", "about": "“Marbostat-100 Defines a New Class of Potent and Selective Antiinflammatory and Antirheumatic Histone Deacetylase 6 Inhibitors” (J Med Chem, 2018)", "key": {"[1]": {"system": "HEL", "test": "Cell cycle arrest in human HEL cells at 5 to 1000 nM after 24 hrs by propidium iodide staining-based flow cytometric method", "format": "functional"}, "[2]": {"biological_target": "Histone deacetylase 2 (Homo sapiens, UniProt Q92769)", "sequence (Q92769 whole entry)": "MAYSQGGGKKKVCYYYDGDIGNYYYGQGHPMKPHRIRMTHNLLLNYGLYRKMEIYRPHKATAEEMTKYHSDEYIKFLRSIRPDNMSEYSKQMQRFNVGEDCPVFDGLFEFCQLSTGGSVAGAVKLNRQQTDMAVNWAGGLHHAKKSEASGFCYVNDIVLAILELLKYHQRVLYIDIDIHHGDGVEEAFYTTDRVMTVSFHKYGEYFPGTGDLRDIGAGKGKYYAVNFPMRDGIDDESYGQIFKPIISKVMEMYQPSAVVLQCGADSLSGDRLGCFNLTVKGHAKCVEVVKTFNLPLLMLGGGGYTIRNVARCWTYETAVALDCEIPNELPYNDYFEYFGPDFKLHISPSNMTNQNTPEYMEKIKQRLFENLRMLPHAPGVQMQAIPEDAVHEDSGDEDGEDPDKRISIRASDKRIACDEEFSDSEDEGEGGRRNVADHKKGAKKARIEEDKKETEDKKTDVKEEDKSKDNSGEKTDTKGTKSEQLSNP", "test": "Inhibition of full length recombinant human C-terminal GST-tagged HDAC2 expressed in baculovirus-infected insect cells using RHKK(Ac)AMC as substrate after 60 mins by fluorimeter"}, "[3]": {"biological_target": "T1, Protein deacetylase HDAC6 (Homo sapiens) (UniProt Q9UBN7)", "T1 sequence (whole entry)": "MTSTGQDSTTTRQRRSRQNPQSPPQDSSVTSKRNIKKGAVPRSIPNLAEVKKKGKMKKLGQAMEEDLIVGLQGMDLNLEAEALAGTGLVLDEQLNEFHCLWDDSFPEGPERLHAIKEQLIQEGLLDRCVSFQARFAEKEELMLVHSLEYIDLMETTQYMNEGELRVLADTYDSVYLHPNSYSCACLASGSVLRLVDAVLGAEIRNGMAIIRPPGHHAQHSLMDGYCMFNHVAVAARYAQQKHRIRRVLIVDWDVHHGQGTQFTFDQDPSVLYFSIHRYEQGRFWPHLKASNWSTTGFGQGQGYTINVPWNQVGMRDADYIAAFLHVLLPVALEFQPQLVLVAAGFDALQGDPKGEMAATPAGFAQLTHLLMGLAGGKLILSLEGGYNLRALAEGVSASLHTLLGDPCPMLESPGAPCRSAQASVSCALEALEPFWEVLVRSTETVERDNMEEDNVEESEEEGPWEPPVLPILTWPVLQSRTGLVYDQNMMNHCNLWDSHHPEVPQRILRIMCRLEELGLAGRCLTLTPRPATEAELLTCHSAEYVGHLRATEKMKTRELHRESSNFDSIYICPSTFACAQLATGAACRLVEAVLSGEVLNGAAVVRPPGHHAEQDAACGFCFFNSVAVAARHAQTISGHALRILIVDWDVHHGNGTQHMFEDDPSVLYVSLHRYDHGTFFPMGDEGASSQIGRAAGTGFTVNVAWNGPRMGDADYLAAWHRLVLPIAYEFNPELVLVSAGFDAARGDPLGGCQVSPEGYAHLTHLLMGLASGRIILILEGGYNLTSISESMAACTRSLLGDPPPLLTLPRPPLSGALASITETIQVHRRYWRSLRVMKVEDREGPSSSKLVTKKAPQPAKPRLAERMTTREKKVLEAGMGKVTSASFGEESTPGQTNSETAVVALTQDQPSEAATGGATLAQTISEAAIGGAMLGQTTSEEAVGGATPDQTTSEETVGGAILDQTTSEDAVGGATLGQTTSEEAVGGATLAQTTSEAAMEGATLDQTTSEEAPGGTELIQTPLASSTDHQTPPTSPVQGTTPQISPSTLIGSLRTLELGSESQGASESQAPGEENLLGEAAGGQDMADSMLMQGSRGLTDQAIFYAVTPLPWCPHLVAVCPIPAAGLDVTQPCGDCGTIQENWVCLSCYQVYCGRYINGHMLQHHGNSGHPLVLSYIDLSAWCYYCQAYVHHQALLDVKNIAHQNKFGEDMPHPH", "conditions": "50 nM"}, "[4]": {"system": "MV4-11", "test": "Cell cycle arrest in human MV4-11 cells at 50 nM to 1 uM after 24 hrs by propidium iodide staining-based flow cytometric method", "format": "functional", "method_in_brief": "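Cells were stained with propidium iodide and analysed by flow cytometry for cell-cycle distribution and the subG1 fraction (fragmented DNA). Representative of at least two independent experiments.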"}, "[5]": {"system": "Mus musculus", "test": "Antiarthritic activity in DBA/1J mouse collagen-induced arthritis model assessed as decrease in clinical scores at 30 mg/kg, ip administered every morning for 12 to 14 days measured during compound dosing relative to vehicle-treated control", "format": "functional", "parameters": "scale not given: the % may be the effect or the level left", "method_in_brief": "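Collagen type II-induced arthritis in mice, treated at 30 mg/kg versus vehicle. Clinical arthritis score and paw swelling were followed over time from the start of treatment until the end of the experiment.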"}, "[6]": {"system": "Mus musculus", "test": "In vivo inhibition of HDAC6 in DBA/1J mouse assessed as induction of tubulin acetylation in kidney at 0.6 mg […] by Western blot method", "format": "functional, organism-based", "method_in_brief": "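Male DBA/1J mice received 0.6 mg inhibitor; organs were collected 2.5 h later and stored at −80 °C. Liver and kidney lysates were immunoblotted for acetylated tubulin and compared with untreated controls. Representative of at least two experiments.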"}, "[7]": {"biological_target": "T1, Protein deacetylase HDAC6 (Homo sapiens)", "conditions": "5 to 1000 nM"}, "[8]": {"biological_target": "T2, Histone deacetylase 8 (Homo sapiens, UniProt Q9BY41)", "T2 sequence (Q9BY41 whole entry)": "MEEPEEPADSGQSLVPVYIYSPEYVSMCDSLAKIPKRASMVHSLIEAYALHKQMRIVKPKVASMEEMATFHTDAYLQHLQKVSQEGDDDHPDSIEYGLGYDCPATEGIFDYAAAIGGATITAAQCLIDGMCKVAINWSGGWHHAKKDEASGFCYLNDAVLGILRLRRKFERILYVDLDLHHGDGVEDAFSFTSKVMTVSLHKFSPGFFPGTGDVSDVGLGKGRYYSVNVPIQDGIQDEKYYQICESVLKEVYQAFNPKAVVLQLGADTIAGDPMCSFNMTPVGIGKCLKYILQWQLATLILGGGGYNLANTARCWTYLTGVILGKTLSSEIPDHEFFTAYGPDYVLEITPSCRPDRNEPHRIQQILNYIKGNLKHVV", "test": "Inhibition of recombinant human C-terminal His-tagged HDAC8 (1 to 377 residues) expressed in baculovirus-infected insect cells using RHK(Ac)K(Ac)AMC as substrate after 60 mins by fluorimeter"}, "[9]": {"system": "Mus musculus", "test": "Toxicity in DBA/1J mouse collagen-induced arthritis model assessed as effect on white blood cell count at 30 mg/kg, ip administered every morning for 12 to 14 days measured post last dose relative to vehicle-treated control", "format": "organism-based", "conditions": "in vivo"}, "[10]": {"system": "Mus musculus", "test": "Antiarthritic activity in DBA/1J mouse collagen-induced arthritis model assessed as decrease in bone erosion in joints at 30 mg/kg, ip administered every morning for 12 to 14 days", "format": "functional, organism-based", "method_in_brief": "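Collagen type II-induced arthritis in mice, treated at 30 mg/kg versus vehicle. Arthritic paws were assessed histologically for synovial inflammation, cellular invasion, cartilage degradation and bone erosion.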"}, "[11]": {"system": "Mus musculus", "test": "Antiarthritic activity in DBA/1J mouse collagen-induced arthritis model assessed as reduction of articular bone erosion in arthritic hind paw at 30 mg/kg, ip administered every morning for 12 to 14 days measured post last dose by microCT method relative to vehicle-treated control", "format": "functional, organism-based"}, "[12]": {"system": "Jurkat", "test": "Cell cycle arrest in human Jurkat cells at 5 to 1000 nM after 24 hrs by propidium iodide staining-based flow cytometric method", "format": "functional"}, "[13]": {"system": "Mus musculus", "test": "Antiarthritic activity in DBA/1J mouse collagen-induced arthritis model assessed as loss of body weight at 30 mg/kg, ip administered every morning for 1 week measured during compound dosing", "format": "functional, organism-based"}, "[14]": {"biological_target": "Histone deacetylase 4 (Homo sapiens, UniProt P56524)", "sequence (P56524 whole entry)": "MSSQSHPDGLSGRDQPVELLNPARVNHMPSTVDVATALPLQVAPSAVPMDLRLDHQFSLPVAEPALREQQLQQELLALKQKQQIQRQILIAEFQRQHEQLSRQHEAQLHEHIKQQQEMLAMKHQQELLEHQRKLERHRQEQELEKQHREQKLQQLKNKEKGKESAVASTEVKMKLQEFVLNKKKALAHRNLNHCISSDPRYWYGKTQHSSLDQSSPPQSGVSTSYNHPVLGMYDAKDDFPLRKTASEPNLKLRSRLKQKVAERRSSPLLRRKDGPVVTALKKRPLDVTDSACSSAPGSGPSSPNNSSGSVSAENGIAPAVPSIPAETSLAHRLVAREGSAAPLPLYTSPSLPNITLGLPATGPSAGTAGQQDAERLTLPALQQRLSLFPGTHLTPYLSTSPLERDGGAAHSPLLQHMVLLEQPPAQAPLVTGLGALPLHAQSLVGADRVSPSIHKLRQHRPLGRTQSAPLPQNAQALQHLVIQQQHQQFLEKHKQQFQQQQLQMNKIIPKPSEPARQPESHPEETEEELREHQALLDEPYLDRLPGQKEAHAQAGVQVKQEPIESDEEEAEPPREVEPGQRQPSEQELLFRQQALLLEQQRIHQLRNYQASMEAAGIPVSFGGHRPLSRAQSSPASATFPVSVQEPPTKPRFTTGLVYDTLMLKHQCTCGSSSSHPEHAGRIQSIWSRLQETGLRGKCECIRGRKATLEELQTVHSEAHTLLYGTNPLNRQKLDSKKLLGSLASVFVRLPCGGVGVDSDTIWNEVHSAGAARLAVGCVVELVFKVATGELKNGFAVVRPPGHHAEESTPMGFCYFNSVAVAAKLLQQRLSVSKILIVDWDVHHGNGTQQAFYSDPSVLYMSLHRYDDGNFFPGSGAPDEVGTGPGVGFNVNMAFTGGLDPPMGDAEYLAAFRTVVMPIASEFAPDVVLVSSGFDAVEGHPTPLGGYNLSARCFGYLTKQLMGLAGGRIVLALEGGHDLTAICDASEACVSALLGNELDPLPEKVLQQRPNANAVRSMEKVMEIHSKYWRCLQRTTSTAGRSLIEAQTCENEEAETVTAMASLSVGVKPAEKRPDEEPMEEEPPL", "test": "Inhibition of recombinant human C-terminal GST-tagged HDAC4 expressed in baculovirus-infected insect cells using Boc-Lys(TFA)-AMC as substrate by fluorimeter"}}, "note": "Activity calls are given as the source filed them. The calls are words filed in the database; no cut-off is given here."}
{"smiles": "CN1C(=O)C2CN(Cc3c2c2ccccc2n3Cc2ccc(C(=O)NO)cc2)C1=O", "note": "(centres undefined)", "values": [{"measurement": "Activity", "setting": "[1]", "value": "inactive"}, {"measurement": "Ki", "setting": "[2]", "value": 774, "unit": "nM"}, {"measurement": "inhibition", "setting": "[3]", "value": "Active"}, {"measurement": "Activity", "setting": "[4]", "value": "inactive"}, {"measurement": "Activity", "setting": "[5]", "value": 25, "unit": "%"}, {"measurement": "inhibition", "setting": "[6]", "value": "Active"}, {"measurement": "inhibition", "setting": "[7]", "value": "Active"}, {"measurement": "Ki", "setting": "[8]", "value": 173, "unit": "nM"}, {"measurement": "Activity", "setting": "[9]", "value": "Non-Toxic"}, {"measurement": "Activity", "setting": "[10]", "value": "Active"}, {"measurement": "Activity", "setting": "[11]", "value": "Active"}, {"measurement": "Activity", "setting": "[12]", "value": "inactive"}, {"measurement": "Activity", "setting": "[13]", "value": "Active"}, {"measurement": "Ki", "setting": "[14]", "value": 1820, "unit": "nM"}]}
